From ChEMBL document CHEMBL4765454, “Betulinic acid derived amides are highly cytotoxic, apoptotic and selective” (Eur J Med Chem, 2020)
Calls of active or inactive are those of the source. The rule behind the calls is not given here.

Experiments:
[1] = system: A2780; experiment: Cytotoxicity against human A2780 cells assessed as reduction in cell viability incubated for 72 hrs by SRB assay; format: functional, cell-based; settings: Homo sapiens, A2780, 72 h; read-out: EC50
[2] = system: A-375; experiment: Induction of apoptosis in human A375 cells assessed as necrotic cells at 4.8 uM measured after 24 hrs by Annexin V-FITC/propidium iodide staining based flow cytometry (reference value: 0.331%); format: functional
[3] = system: A-375; experiment: Induction of apoptosis in human A375 cells assessed as viable cells at 4.8 uM measured after 24 hrs by Annexin V-FITC/propidium iodide staining based flow cytometry (reference value: 90.123%); format: functional; settings: read-out: Activity
[4] = system: A-375; experiment: Induction of apoptosis in human A375 cells assessed as blebbing at 4.8 uM measured after 48 hrs by microscopic analysis; format: functional, cell-based
Outline: (§1)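 A375 cells treated at 3.0, 4.8 or 6.2 µM and inspected by light microscopy after 24 h or 48 h. Cell number and morphology were scored for apoptotic features: shrinkage, strangulation and blebbing.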

[5] = system: A-375; experiment: Cell cycle arrest in human A375 cells assessed as accumulation at subG1 phase measured after 24 hrs by propidium iodide staining based flow cytometry (reference value: 0.46%); format: functional
[6] = Selectivity ratio of EC50 for mouse NIH3T3 cells to EC50 for human A2780 cells; format: toxicity; settings: NIH3T3 cells versus A2780 cells, read-out: Ratio EC50
[7] = system: A-375; experiment: Induction of apoptosis in human A375 cells assessed as viable cells at 4.8 uM measured after 48 hrs by Annexin V-FITC/propidium iodide staining based flow cytometry (reference value: 92.723%); format: functional; settings: read-out: Activity
[8] = system: A-375; experiment: Induction of apoptosis in human A375 cells assessed as strangulation at 4.8 uM measured after 48 hrs by microscopic analysis; format: functional, cell-based; outline: as §1
[9] = system: A-375; experiment: Induction of apoptosis in human A375 cells assessed as early apoptotic cells at 4.8 uM measured after 24 hrs by Annexin V-FITC/propidium iodide staining based flow cytometry (reference value: 2.194%); format: functional
[10] = system: A-375; experiment: Cell cycle arrest in human A375 cells assessed as accumulation at subG1 phase measured after 48 hrs by propidium iodide staining based flow cytometry (reference value: 0.57%); format: functional
[11] = system: A-375; experiment: Induction of apoptosis in human A375 cells assessed as early apoptotic cells at 4.8 uM measured after 48 hrs by Annexin V-FITC/propidium iodide staining based flow cytometry (reference value: 1.622%); format: functional
[12] = Selectivity ratio of EC50 for mouse NIH3T3 cells to EC50 for human MCF7 cells; format: toxicity; settings: NIH3T3 cells versus MCF7 cells, read-out: Ratio EC50
[13] = Selectivity ratio of EC50 for mouse NIH3T3 cells to EC50 for human HT-29 cells; format: toxicity; settings: NIH3T3 cells versus HT-29 cells, read-out: Ratio EC50
[14] = system: A-375; experiment: Cell cycle arrest in human A375 cells assessed as accumulation at S phase measured after 24 hrs by propidium iodide staining based flow cytometry (reference value: 47.46%); format: functional
[15] = system: A-375; experiment: Induction of apoptosis in human A375 cells assessed as cell shrinkage at 4.8 uM measured after 48 hrs by microscopic analysis; format: functional, cell-based; outline: as §1
[16] = system: A-375; experiment: Cell cycle arrest in human A375 cells assessed as accumulation at G1 phase measured after 24 hrs by propidium iodide staining based flow cytometry (reference value: 44.59%); format: functional
[17] = system: A-375; experiment: Cell cycle arrest in human A375 cells assessed as accumulation at S phase measured after 48 hrs by propidium iodide staining based flow cytometry (reference value: 31.3%); format: functional
[18] = system: FaDu; experiment: Cytotoxicity against human FaDu cells assessed as reduction in cell viability incubated for 72 hrs by SRB assay; format: functional, cell-based; settings: Homo sapiens, FaDu, 72 h; read-out: EC50
[19] = system: A-375; experiment: Cell cycle arrest in human A375 cells assessed as accumulation at G2/M phase measured after 48 hrs by propidium iodide staining based flow cytometry (reference value: 10.83%); format: functional
[20] = system: A-375; experiment: Induction of apoptosis in human A375 cells assessed as late apoptotic cells at 4.8 uM measured after 24 hrs by Annexin V-FITC/propidium iodide staining based flow cytometry (reference value: 7.352%); format: functional
[21] = Selectivity ratio of EC50 for mouse NIH3T3 cells to EC50 for human FaDu cells
[22] = system: A-375; experiment: Induction of apoptosis in human A375 cells at 4.8 uM measured after 24 hrs by microscopic analysis; format: functional, cell-based; outline: as §1
[23] = system: A-375; experiment: Cell cycle arrest in human A375 cells assessed as accumulation at G1 phase measured after 48 hrs by propidium iodide staining based flow cytometry (reference value: 57.3%); format: functional
[24] = system: A-375; experiment: Induction of apoptosis in human A375 cells assessed as necrotic cells at 4.8 uM measured after 48 hrs by Annexin V-FITC/propidium iodide staining based flow cytometry (reference value: 0.547%); format: functional
[25] = system: HT-29; experiment: Cytotoxicity against human HT-29 cells assessed as reduction in cell viability incubated for 72 hrs by SRB assay; format: functional, cell-based; settings: Homo sapiens, HT-29, 72 h; read-out: EC50
[26] = system: A-375; experiment: Induction of apoptosis in human A375 cells assessed as late apoptotic cells at 4.8 uM measured after 48 hrs by Annexin V-FITC/propidium iodide staining based flow cytometry (reference value: 5.108%); format: functional
[27] = system: NIH3T3; experiment: Cytotoxicity against mouse NIH3T3 cells assessed as reduction in cell viability incubated for 72 hrs by SRB assay; format: cell-based; settings: Mus musculus, NIH3T3, 72 h; read-out: EC50
[28] = system: A-375; experiment: Cell cycle arrest in human A375 cells assessed as accumulation at G2/M phase measured after 24 hrs by propidium iodide staining based flow cytometry (reference value: 7.48%); format: functional
[29] = system: MCF7; experiment: Cytotoxicity against human MCF7 cells assessed as reduction in cell viability incubated for 72 hrs by SRB assay; format: functional, cell-based; settings: Homo sapiens, MCF7, 72 h; read-out: EC50
[30] = system: A-375; experiment: Cytotoxicity against human A-375 cells assessed as reduction in cell viability incubated for 72 hrs by SRB assay; format: functional, cell-based; settings: Homo sapiens, A-375, 72 h; read-out: EC50
[31] = system: A-375; experiment: Induction of apoptosis in human A375 cells assessed as blebbing at 6.2 uM measured after 48 hrs by microscopic analysis; format: functional, cell-based; outline: as §1
[32] = system: A-375; experiment: Induction of apoptosis in human A375 cells assessed as early apoptotic cells at 6.2 uM measured after 24 hrs by Annexin V-FITC/propidium iodide staining based flow cytometry (reference value: 2.194%); format: functional
[33] = system: A-375; experiment: Induction of apoptosis in human A375 cells assessed as cell shrinkage at 6.2 uM measured after 48 hrs by microscopic analysis; format: functional, cell-based; outline: as §1
[34] = system: A-375; experiment: Induction of apoptosis in human A375 cells assessed as necrotic cells at 6.2 uM measured after 24 hrs by Annexin V-FITC/propidium iodide staining based flow cytometry (reference value: 0.331%); format: functional
[35] = system: A-375; experiment: Induction of apoptosis in human A375 cells at 6.2 uM measured after 24 hrs by microscopic analysis; format: functional, cell-based; outline: as §1
[36] = system: A-375; experiment: Induction of apoptosis in human A375 cells assessed as viable cells at 6.2 uM measured after 24 hrs by Annexin V-FITC/propidium iodide staining based flow cytometry (reference value: 90.123%); format: functional; settings: read-out: Activity
[37] = system: A-375; experiment: Induction of apoptosis in human A375 cells assessed as necrotic cells at 6.2 uM measured after 48 hrs by Annexin V-FITC/propidium iodide staining based flow cytometry (reference value: 0.547%); format: functional
[38] = system: A-375; experiment: Induction of apoptosis in human A375 cells assessed as viable cells at 6.2 uM measured after 48 hrs by Annexin V-FITC/propidium iodide staining based flow cytometry (reference value: 92.723%); format: functional; settings: read-out: Activity
[39] = system: A-375; experiment: Induction of apoptosis in human A375 cells assessed as late apoptotic cells at 6.2 uM measured after 24 hrs by Annexin V-FITC/propidium iodide staining based flow cytometry (reference value: 7.352%); format: functional
[40] = system: A-375; experiment: Induction of apoptosis in human A375 cells assessed as early apoptotic cells at 6.2 uM measured after 48 hrs by Annexin V-FITC/propidium iodide staining based flow cytometry (reference value: 1.622%); format: functional
[41] = system: A-375; experiment: Induction of apoptosis in human A375 cells assessed as late apoptotic cells at 6.2 uM measured after 48 hrs by Annexin V-FITC/propidium iodide staining based flow cytometry (reference value: 5.108%); format: functional
[42] = system: A-375; experiment: Induction of apoptosis in human A375 cells assessed as strangulation at 6.2 uM measured after 48 hrs by microscopic analysis; format: functional, cell-based; outline: as §1

Structure (SMILES)	EC50 [1] [µM]	Activity [5] [%]	selectivity ratio [6]	Activity [10] [%]	selectivity ratio [12]	selectivity ratio [13]	Activity [14] [%]	Activity [16] [%]	Activity [17] [%]	EC50 [18] [µM]	Activity [19] [%]	Ratio EC50 [21]	Activity [23] [%]	EC50 [25] [µM]	EC50 [27] [µM]	Activity [28] [%]	EC50 [29] [µM]	EC50 [30] [µM]	further results
C=C(C)[C@@H]1CC[C@]2(C(=O)Nc3cccc4ncccc34)CC[C@]3(C)[C@H](CC[C@@H]4[C@@]5(C)C[C@H](OC(C)=O)[C@H](OC(C)=O)C(C)(C)[C@@H]5CC[C@]43C)[C@@H]12	3.24	3.53	37	11.49	19.2	4	58.53	37.51	57.06	3.49	0	34.4	31.39	> 30	> 120	0.43	6.26	2.9	Activity [2]: 0.749%; viability at 4.8 µM [3]: 80.4%; Activity [4]: Active; viability at 4.8 µM [7]: 67.4%; Activity [8]: Active; Activity [9]: 6.495%; Activity [11]: 18.861%; Activity [15]: Active; Activity [20]: 10.295%; Activity [22]: Active; Activity [24]: 1.342%; Activity [26]: 12.388%
C=C(C)[C@@H]1CC[C@]2(C(=O)NCc3ccccc3)CC[C@]3(C)[C@H](CC[C@@H]4[C@@]5(C)C[C@H](OC(C)=O)[C@H](OC(C)=O)C(C)(C)[C@@H]5CC[C@]43C)[C@@H]12	4.42	5.98	15.8	25.69	6.2	3.4	30.27	63.76	21.92	5.4	0	13	52.38	20.7	> 70	0	11.3	3.14	Activity [31]: Active; Activity [32]: 9.546%; Activity [33]: Active; Activity [34]: 0.667%; Activity [35]: Active; viability at 6.2 µM [36]: 81.9%; Activity [37]: 1.449%; viability at 6.2 µM [38]: 34.3%; Activity [39]: 7.93%; Activity [40]: 44.187%; Activity [41]: 20.078%; Activity [42]: Active
